Legend:
[1] = tested on: A2780; assay: Tested for cytotoxicity against Ovarian carcinoma parental type A2780 cell line expressing MDR-1 (-) gene; assay type: functional, cell-based; details: Homo sapiens
Procedure, shortened: (§1)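 XTT assay; 10,000 tumor cells/well preincubated 24 h at 37 °C, 5% CO2, then drug added directly from DMSO stocks over 100 fM to […] range. After 72 h XTT added, 4 h further incubation, OD read at 450 nm. IC50 (50% growth inhibition) derived from viability–dilution plots of duplicate runs.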

[2] = Tested for half life period at 37 degree Celsius in PBS buffer at 11.8 pH containing porcine liver esterase; assay type: ADME, Sus scrofa; details: pig, pH 11.8
Procedure, shortened: (§2)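 Drug at 37 °C in acetonitrile–aqueous buffer (20/80 vol%) at set pH, in human serum, or with pig liver carboxylic ester hydrolase. Serum samples pre-separated on C18 cartridges. Aliquots mixed 1:1 with acetonitrile, centrifuged, supernatant analysed by HPLC peak areas. First-order log conversion–time plots; k_obs and t1/2 from slopes; mean ± SD.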

[3] = Tested for half life period at 37 degree Celsius in PBS buffer at 7.3 pH containing porcine liver esterase; assay type: ADME, Sus scrofa; details: pig, pH 7.3; procedure, shortened: as §2
[4] = Tested for half life period at 37 degree Celsius in PBS buffer at 7.3 pH in containing porcine liver esterase; assay type: ADME, Sus scrofa; details: pig, pH 7.3; procedure, shortened: as §2
[5] = tested on: ADR5000 cell line; assay: Tested for cytotoxicity against Doxo resistant A2780 type ADR5000 cell line expressing MDR-1 (++) gene; assay type: functional, cell-based; details: Homo sapiens; procedure, shortened: as §1
[6] = tested on: HT-29; assay: Tested for cytotoxicity against Colon carcinoma type HT-29 cell line expressing MDR-1 (-) gene; assay type: functional, cell-based; details: Homo sapiens; procedure, shortened: as §1
[7] = biological target: T1, S-formylglutathione hydrolase (Sus scrofa) (UniProt Q9GJT2); assay: Tested for rate constant at 37 degree Celsius in PBS buffer at 11.8 pH containing porcine liver esterase expressed in 10 e-3 min e-1; procedure, shortened: as §2
T1 sequence (whole entry): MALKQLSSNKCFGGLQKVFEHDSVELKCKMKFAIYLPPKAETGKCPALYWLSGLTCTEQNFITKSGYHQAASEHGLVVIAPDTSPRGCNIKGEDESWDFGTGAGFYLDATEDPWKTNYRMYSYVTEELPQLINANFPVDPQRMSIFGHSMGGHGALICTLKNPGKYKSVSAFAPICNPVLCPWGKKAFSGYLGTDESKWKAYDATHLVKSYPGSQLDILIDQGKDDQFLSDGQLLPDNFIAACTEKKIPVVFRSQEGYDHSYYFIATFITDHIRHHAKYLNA

[8] = tested on: SW480; assay: Tested for cytotoxicity against Colon adenocarcinoma resistant type SW480 cell line expressing MDR-1 (+) gene; ~50% cells affected by drug; assay type: functional, cell-based; details: Homo sapiens; procedure, shortened: as §1
[9] = tested on: VCR100; assay: Tested for cytotoxicity against T-lymphoblastoide VC resistant type VCR 100 cell line expressing MDR-1 (+) gene; assay type: functional, cell-based, Homo sapiens; procedure, shortened: as §1
[10] = tested on: MOVP-3; assay: Tested for cytotoxicity against VP 16 resistant Molt3 type MOVP-3 cell line expressing MDR-1 (++) gene; assay type: functional, cell-based; details: Homo sapiens; procedure, shortened: as §1
[11] = tested on: MOLT-3; assay: Tested for cytotoxicity against parental T-cell leukemia type Molt 3 cell line expressing MDR-1 (-) gene; assay type: functional, cell-based; details: Homo sapiens; procedure, shortened: as §1
[12] = Tested for half life period at 37 degree Celsius in PBS buffer at 10.5 pH containing human serum esterase; assay type: ADME; details: pH 10.5; procedure, shortened: as §2
[13] = Tested for half life period at 37 degree Centigrade in PBS buffer at 7.3 pH containing human serum esterase; assay type: ADME; details: pH 7.3; procedure, shortened: as §2
[14] = Tested for half life period at 37 degree Celsius in PBS buffer at 8.0 pH containing human serum esterase; assay type: ADME; details: pH 8; procedure, shortened: as §2
[15] = Tested for half life period at 37 degree Celsius in PBS buffer at 8.8 pH containing human serum esterase; assay type: ADME; details: pH 8.8; procedure, shortened: as §2
[16] = biological target: Cholinesterase (Homo sapiens) (UniProt P06276); assay: Tested for rate constant at 37 degree Celsius in PBS buffer at 7.3 pH in human serum containing porcine liver esterase expressed in 10 e-3 min e-1; assay type: cell-free
Sequence of Cholinesterase (Homo sapiens) (P06276 whole entry): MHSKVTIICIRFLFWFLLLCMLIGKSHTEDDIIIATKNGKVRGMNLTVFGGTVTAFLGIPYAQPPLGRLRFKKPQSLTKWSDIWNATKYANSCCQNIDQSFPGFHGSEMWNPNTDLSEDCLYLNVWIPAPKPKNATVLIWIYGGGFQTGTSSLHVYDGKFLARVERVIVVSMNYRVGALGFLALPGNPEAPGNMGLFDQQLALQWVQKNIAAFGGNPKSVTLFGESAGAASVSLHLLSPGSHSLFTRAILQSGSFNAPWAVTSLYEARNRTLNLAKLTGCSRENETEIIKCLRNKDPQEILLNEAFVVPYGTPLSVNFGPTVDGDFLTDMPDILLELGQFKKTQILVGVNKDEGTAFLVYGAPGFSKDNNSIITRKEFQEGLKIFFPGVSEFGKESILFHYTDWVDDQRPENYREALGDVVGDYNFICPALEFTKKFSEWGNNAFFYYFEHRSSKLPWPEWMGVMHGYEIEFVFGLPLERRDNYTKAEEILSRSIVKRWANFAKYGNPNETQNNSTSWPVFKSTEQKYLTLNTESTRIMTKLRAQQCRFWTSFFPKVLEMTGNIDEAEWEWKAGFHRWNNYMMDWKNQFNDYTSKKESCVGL
Procedure, shortened: (§3)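 Prodrug dissolved at 37 °C in 20/80 vol% acetonitrile–aqueous PBS at the stated pH, in human serum, or with pig liver carboxylic ester hydrolase. Serum samples were pre-cleaned on C18 cartridges. Aliquots were quenched with an equal volume of acetonitrile and centrifuged, and the supernatant was analysed by HPLC peak area. k_obs was taken from the slope of first-order log conversion–time plots and reported as mean ± SD.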

[17] = biological target: Cholinesterase (Homo sapiens) (UniProt P06276); assay: Tested for rate constant at 37 degree Celsius in PBS buffer at 8.0 pH containing human serum esterase expressed in 10 e-3 min e-1; procedure, shortened: as §3
[18] = biological target: Cholinesterase (Homo sapiens) (UniProt P06276); assay: Tested for rate constant at 37 degree Celsius in PBS buffer at 8.8 pH containing human serum esterase expressed in 10 e-3 min e-1; procedure, shortened: as §3
[19] = biological target: Cholinesterase (Homo sapiens) (UniProt P06276); assay: Tested for rate constant at 37 degree Celsius in PBS buffer at 10.5 pH containing human serum esterase expressed in 10 e-3 min e-1; procedure, shortened: as §3
[20] = tested on: HT-29; assay: Tested for cytotoxicity against Colon carcinoma type HT-29 cell line expressing MDR-1 (-) gene; 35% of cells were affected; assay type: functional, cell-based; details: Homo sapiens; procedure, shortened: as §1

SMILES	IC50 [1] [nM]	half-life [2] [h]	half-life [3] [h]	half-life [4] [h]	IC50 [5] [nM]	IC50 [6] [nM]	K obs [7]	IC50 [8] [nM]	IC50 [9] [nM]	IC50 [10] [nM]	IC50 [11] [nM]	half-life [12] [min]	half-life [13] [h]	half-life [14] [h]	half-life [15] [h]	K obs [16]	K obs [17]	K obs [18]	K obs [19]	IC50 [20] [nM]
COc1cc([C@@H]2c3cc4c(cc3C(O[C@@H]3O[C@H]5CO[C@@H](C)O[C@H]5[C@H](O)[C@@H]3O)C3COC(=O)[C@@H]32)OCO4)cc(OC)c1OC(=O)OCC1COC(C)(C)O1 (stereo partly drawn)	90	1.39	0.236	12.5	6500	3.5	8.33	110	3200	12	10	–	–	–	–	–	–	–	–	–
COc1cc([C@@H]2c3cc4c(cc3C(O[C@@H]3O[C@H]5CO[C@@H](C)O[C@H]5[C@H](O)[C@@H]3O)C3COC(=O)[C@@H]32)OCO4)cc(OC)c1OC(=O)OCC(O)CO (stereo partly drawn)	580	–	–	–	38000	5.7	–	110	7600	50	35	6.93	0.934	3.61	1.62	12.4	3.2	7.14	100	–
COc1cc([C@@H]2c3cc4c(cc3[C@@H](O[C@@H]3O[C@@H]5CO[C@@H](C)O[C@H]5[C@H](O)[C@H]3O)[C@H]3COC(=O)[C@H]23)OCO4)cc(OC)c1O [ETOPOSIDE]	65000	–	–	–	100000	–	–	50000	15500	7550	65	–	–	–	–	–	–	–	–	10000

From ChEMBL document CHEMBL1135061, “Synthesis, hydrolytic activation and cytotoxicity of etoposide prodrugs” (Bioorg Med Chem Lett, 2002)
